The values below come from ChEMBL document CHEMBL4622936, “Discovery of the potent non-steroidal glucocorticoid receptor modulator BAY 1003803 as clinical candidate” (Bioorg Med Chem Lett, 2020).

The nature of series [1]: Mutagenicity in Salmonella typhimurium by Ames test. Format: toxicity. Conditions: salmonella enterica subsp. enterica serovar typhimurium. A general note: The Ames test uses bacterial strains that need an amino acid and regain growth without it when mutated back.
Series [2] can be described thus: Lipophilicity, logP of compound. Format: physicochemical. Conditions: octanol/water.
Series [3] in a line: Inhibition of collagenase (unknown origin) transfected in human HeLa cells by luciferase reporter gene assay. It counts as cell-based.
Series [4] relates to HeLa. As to the kind of experiment: Inhibition of collagenase (unknown origin) transfected in human HeLa cells by luciferase reporter gene assay relative to control. It counts as cell-based. Background: A reporter such as luciferase makes a cellular process visible.
For series [5], the system named is THP-1. Put plainly: Immunomodulatory activity in human THP1 cells assessed as reduction in LPS-induced IL-8 production. It counts as functional, cell-based. In short, it runs like this:
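Human promyeloid THP-1 cells were stimulated with lipopolysaccharide to induce IL-8 synthesis, and inhibition of IL-8 production by the test compound was measured.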

The subject of series [6] is THP-1. As to the kind of experiment: Immunomodulatory activity in human THP1 cells assessed as reduction in LPS-induced IL-8 production relative to control. Format: functional.
In series [7] the test system is PBMC. Put plainly: Inhibition of LPS-induced TNFalpha release in human PBMC cells. Format: functional, cell-based. Put shortly:
(§1)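 Primary human peripheral blood mononuclear cells were stimulated with LPS (IL-12p40, TNFα) or PHA (IFNγ, IL-2, IL-4). Cytokine release was measured with test compound, and clobetasol and dexamethasone were run in parallel as reference glucocorticoids.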

Series [8] relates to PBMC. As to the kind of experiment: Inhibition of LPS-induced TNFalpha release in human PBMC cells relative to control. Format: functional.
For series [9], the system named is PBMC. Put plainly: Inhibition of LPS-induced IL12p40 release in human PBMC cells. It counts as functional, cell-based. Put shortly: as §1
The subject of series [10] is PBMC. Put plainly: Inhibition of LPS-induced IL12p40 release in human PBMC cells relative to control. It counts as functional.
Series [11] deals with PBMC. Put plainly: Inhibition of PHA-induced IL2 release in human PBMC cells. Format: functional, cell-based. In short, it runs like this:
as §1

For series [12], the system named is PBMC. Put plainly: Inhibition of PHA-induced IL2 release in human PBMC cells relative to control. It counts as functional.
The test system of series [13] is PBMC. Put plainly: Inhibition of PHA-induced IFNgamma release in human PBMC cells. Format: functional, cell-based. In short, it runs like this:
as §1

Series [14] concerns PBMC. As to the kind of experiment: Inhibition of PHA-induced IFNgamma release in human PBMC cells relative to control. It counts as functional.
Series [15] has as its system PBMC. Put plainly: Inhibition of PHA-induced IL4 release in human PBMC cells. It counts as functional, cell-based. Put shortly:
as §1

Series [16] has as its system PBMC. As to the kind of experiment: Inhibition of PHA-induced IL4 release in human PBMC cells relative to control. It counts as functional.

For orientation: logP means a log measure of how a compound divides between an organic and an aqueous phase. The EC50 is the midpoint of the concentration-response curve. The term Emax denotes the greatest response seen or fitted, relative to the assay's reference. Usually IC50 stands for the concentration at which inhibition is half-maximal.

Take `Nc1ccc(F)c2[nH]c(=O)ccc12`: the Activity result in [1] is listed as “Toxic”.

In turn, `COc1ccc([C@H](Nc2cc(F)cc3[nH]c(=O)ccc23)[C@](O)(CN(C)C)C(F)(F)F)c(Cl)c1F` had a logP in [2] of 4.4. Besides, the EC50 in series [3] is 3.98 nM. For the same molecule, the values for the Emax in series [4] and in [6] were 62% and 109%, respectively. In addition, the IC50 in series [5] was 7.94 nM.

For the molecule `C[C@H]1C[C@H]2[C@@H]3CCC4=CC(=O)C=C[C@]4(C)[C@@]3(F)[C@@H](O)C[C@]2(C)[C@@]1(O)C(=O)CCl` [CLOBETASOL], the IC50 in series [7] is 0.23 nM; in series [9] it was 0.14 nM; in [11] it was 0.14 nM; in series [13], 0.16 nM; in series [15], 0.07 nM. Moreover, the Efficacy stood at 102% in series [8]; 98% in series [10]; 97% in [12]; 101% in [14]; 99% in series [16].

For the molecule `CCOC[C@@](O)([C@@H](Nc1cc(F)cc2[nH]c(=O)ccc12)c1ccc(OC)c(F)c1Cl)C(F)(F)F`, the logP in [2] is 3.8. Further, in series [3], the response was half-maximal at 1.58 nM (EC50). Besides, the Emax in series [4] was 91%; in series [6], 99%. The IC50 in series [5] is 0.794 nM.

In series [2], `COc1ccc([C@H](Nc2cccc3nc(C)ccc23)[C@](O)(CSC)C(F)(F)F)c(Cl)c1F` displayed a logP of 4.5. In addition, the EC50 in [3] was 0.251 nM. For the same molecule, the figures for the Emax in [4] and in series [6] were 89% and 98%, respectively. Also, in series [5], the IC50 is 0.126 nM.

In the case of `CC[C@H]1c2c(cc(F)c(F)c2O)[C@H](Nc2cccc3[nH]c(=O)ccc23)[C@@](O)(C(F)(F)F)C1OC` (stereo partly drawn), the logP in [2] came to 3.1. In addition, the EC50 in series [3] is 10 nM. Further, the Emax in series [4] is 29%; in series [6] it was 78%. Also, the IC50 in series [5] is 6.31 nM.

As for `CCSC[C@@](O)([C@@H](Nc1cccc2nc(C)ccc12)c1ccc(Cl)c(F)c1OC)C(F)(F)F`, in series [2], the logP was found to be 5.3. The EC50 in series [3] was 1.26 nM. For the same molecule, the results for the Emax in [4] and in series [6] were 66% and 82%, respectively. Also, in series [5], the concentration for half-maximal inhibition (IC50) was 1.58 nM.

As for `Nc1cccc2c(=O)[nH]ccc12`, the Activity entry in series [1] is reported as “Toxic”.

`CCSC[C@@](O)([C@@H](Nc1cccc2nc(C)ccc12)c1ccc(F)cc1OC)C(F)(F)F` had a logP in [2] of 4.4. Also, the EC50 in series [3] is 10 nM. Further, the Emax was found to be 72% in series [4] and 78% in series [6]. In [5], the IC50 is 5.01 nM.

`CCSC[C@@](O)([C@@H](Nc1cccc2nc(C)ccc12)c1ccc(OC)c(F)c1)C(F)(F)F` showed a logP in series [2] of 4.1. For the same molecule, the EC50 in series [3] was 6.31 nM. Moreover, the figures for the maximal response (Emax) in [4] and in series [6] were 77% and 82%, respectively. For the same molecule, the IC50 in series [5] is 5.01 nM.

As for `Nc1cc(F)cc2[nH]c(=O)ccc12`, the Activity result in [1] is on record as “Non-Toxic”.

In the case of `COc1ccc([C@H](Nc2cccc3nc(C)ccc23)[C@](O)(CC#N)C(F)(F)F)c(Cl)c1F`, in series [2], the logP came out at 3.4. Moreover, the EC50 in series [3] is 1.58 nM. Further, the Emax amounted to 80% in series [4] and 83% in series [6]. Besides, in [5], the IC50 is 1.26 nM.

Take `COC[C@@](O)([C@@H](Nc1cccc2nc(C)ccc12)c1ccc(OC)c(F)c1Cl)C(F)(F)F`: in series [2], the logP worked out at 3.8. Further, in [3], the EC50 is 1.58 nM. Further, the Emax in series [4] came to 80%; in series [6], 97%. For the same molecule, the IC50 in series [5] is 0.2 nM.

Molecule `C[C@@H]1C[C@H]2[C@@H]3CCC4=CC(=O)C=C[C@]4(C)[C@@]3(F)[C@@H](O)C[C@]2(C)[C@@]1(O)C(=O)CO` [DEXAMETHASONE] showed an EC50 in series [3] of 7.94 nM. Also, the Emax in series [4] and in [6] was 100% throughout. Also, the IC50 in [5] was 2.51 nM; in series [7] it was 6.4 nM; in [9], 4.3 nM; in [11], 4.6 nM; in [13] it was 3.8 nM; in series [15], 2.3 nM. Further, the Efficacy in series [8], in series [10], in series [12], in series [14] and in series [16] was 100% each time.

In turn, `COc1ccc([C@H](Nc2cc(F)cc3[nH]c(=O)ccc23)[C@](O)(CSC)C(F)(F)F)c(Cl)c1F` had a logP in [2] of 3.9. In addition, the EC50 in series [3] was 0.398 nM. The Emax in series [4] came to 94%; in [6], 100%. In series [5], the IC50 was 0.1 nM.

On to `Nc1c(F)ccc2[nH]c(=O)ccc12`, for which the Activity result in series [1] is given as “Toxic”.

Turning to `CCSC[C@@](O)([C@@H](Nc1cccc2nc(C)ccc12)c1ccc(OC)c(F)c1Cl)C(F)(F)F`, in [2], the logP was 4.9. This molecule also gave an EC50 in [3] of 0.631 nM. For the same molecule, the Emax in [4] came to 87%; in series [6] it was 91%. Also, the IC50 in [5] was 0.158 nM.

Consider `CCSC[C@@](O)([C@@H](Nc1cc(F)cc2[nH]c(=O)ccc12)c1ccc(OC)c(F)c1Cl)C(F)(F)F`, for which, in series [2], the lipophilicity (logP) came to 4.3. For the same molecule, the EC50 in series [3] is 3.16 nM. For the same molecule, the Emax worked out at 92% in [4] and 93% in series [6]. In addition, the concentration for half-maximal inhibition (IC50) in [5] is 1.58 nM.

Molecule `COc1ccc([C@H](Nc2cccc3nc(C)ccc23)[C@](O)(CN(C)C)C(F)(F)F)c(Cl)c1F` showed a logP in series [2] of 5.3. The midpoint of the response in series [3], the EC50, lay at 39.8 nM. Besides, the maximal response (Emax) is 66% in series [4] and 77% in series [6]. Moreover, in series [5], the IC50 is 5.01 nM.

The molecule `CCSC[C@@](O)([C@@H](Nc1cccc2nc(C)ccc12)c1ccc(Cl)c(F)c1O)C(F)(F)F` registered a logP in series [2] of 3.4. Also, in series [3], the EC50 is 25.1 nM. For the same molecule, the Emax in series [4] amounted to 102%; in [6], 107%. The IC50 in series [5] is 20 nM.

Take `CCSC[C@@](O)([C@@H](Nc1cccc2nc(C)ccc12)c1ccc(OC)cc1F)C(F)(F)F`: the log partition coefficient (logP) in series [2] was 4.4. This molecule also had an EC50 in series [3] of 5.01 nM. Further, the Emax was determined as 63% in series [4] and 85% in series [6]. Moreover, in [5], the IC50 is 5.01 nM.

For `CCSC[C@@](O)([C@@H](Nc1cccc2nc(C)ccc12)c1cccc(F)c1OC)C(F)(F)F`, in [2], the logP was 4.6. In series [3], this molecule showed an EC50 of 10 nM. Further, the figures for the Emax in series [4] and in series [6] were 47% and 69%, respectively. In addition, the IC50 in series [5] is 2 nM.

`CCSC[C@@](O)([C@@H](Nc1cccc2nc(C)ccc12)c1ccc(C)cc1)C(F)(F)F` yielded a logP in [2] of 4.8. The same molecule showed an EC50 in [3] of 12.6 nM. In addition, the Emax came to 66% in [4] and 87% in [6]. The IC50 in series [5] is 2.51 nM.

`CCSC[C@@](O)([C@@H](Nc1cccc2nc(C)ccc12)c1ccc(OC)cc1)C(F)(F)F`: the logP in [2] worked out at 4.2. Further, it took 10 nM to reach a half-maximal effect in [3] (EC50). In addition, the Emax in series [4] was determined as 70%; in [6], 86%. The IC50 in series [5] was 6.31 nM.
